Data set [1] concerns K562. The data set is described as follows: Induction of cell cycle arrest in human K562 cells assessed as decrease in accumulation at G2/M phase at 40 uM after 24 hrs by flow cytometric analysis. It counts as functional, cell-based. The essentials:
(§1)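 K562 myeloblastic leukemia cells cultured 24 h with compound at 20, 40 or 60 µM, or untreated. Cells washed in ice-cold PBS and resuspended at 10⁶/mL in hypotonic propidium iodide (50 µg/mL) with 0.03% Nonidet P-40 in 0.1% sodium citrate. After 30 min, DNA content read by flow cytometry; sub-G0/G1, G0/G1, S and G2/M fractions scored.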

Data set [2] relates to K562. The data set is described as follows: Induction of cell cycle arrest in human K562 cells assessed as decrease in accumulation at S phase at 40 uM after 24 hrs by flow cytometric analysis. Format: functional, cell-based. The essentials: as §1
(In general: Flow cytometry measures light scatter and fluorescence of single cells or particles in a stream.)

Data set [3] in a line: Cytotoxicity in HFF cells after 72 hrs by trypan blue exclusion assay. It counts as cell-based. The note with it: human. The essentials:
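Human normal fibroblasts, 2 × 10⁵ per well, seeded in RPMI 1640 with 10% fetal calf serum plus penicillin and streptomycin at 37 °C under CO₂. Compound added after 24 h. Living cells counted at 72 h by trypan blue exclusion, expressed as percent of control proliferation; GI50 derived.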

The subject of data set [4] is K562. The data set is described as follows: Induction of apoptosis in human K562 cells assessed as increase in hypophosphorylated Rb level at 60 uM after 1.5 hrs by flow cytometric assay. It counts as functional, cell-based. The gist of the method:
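K562 cells treated with or without 60 µM compound. 1.5 × 10⁶ cells washed in PBS, fixed and permeabilized 20 min in Cytofix/Cytoperm, then washed in Perm/Wash buffer. Stained 30 min at 4 °C with FITC anti-total pRb or PE anti-hypophosphorylated pRb mAbs, washed, and analysed by flow cytometry.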

For data set [5], the system named is K562. The data set is described as follows: Induction of cell cycle arrest in human K562 cells assessed as increase in accumulation at G0/G1 phase at 60 uM after 24 hrs by flow cytometric analysis. It counts as functional, cell-based. The gist of the method:
as §1

The values below come from ChEMBL document CHEMBL1649392, “Synthesis of substituted 3-amino-N-phenyl-1H-indazole-1-carboxamides endowed with antiproliferative activity” (Eur J Med Chem, 2011).

The GI50 is the concentration that inhibits growth by half. The low end stands for more potent growth inhibition, the high end for less potent growth inhibition.

Structures are written as SMILES. Activity calls are given as the source filed them. The calls are words filed in the database; no cut-off is given here.

For `Nc1nn(C(=O)Nc2ccc(Cc3ccccc3)cc2)c2ccc(Cl)cc12`, the result in data set [1], in data set [2], in data set [4] and in data set [5] was Active. The molecule further had a GI50 at 72 h in data set [3] of 36 µM.
